What all share (format): functional
Experiment [1] relates to Mycobacterium tuberculosis. Nature of the experiment: Minimum Inhibitory Concentration against drug-resistant strain resistant to Rifampin. The essentials:
(§1)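 MICs by microplate alamar blue assay against M. tuberculosis strains resistant to isoniazid (ATCC 35822), rifampin (ATCC 35838), ethambutol, kanamycin or ciprofloxacin, drug-sensitive strain Erdman, and M. avium (ATCC 25291). MIC = minimum concentration giving 90% growth inhibition.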

The subject of experiment [2] is Mycobacterium tuberculosis. Kind of experiment: Minimum Inhibitory Concentration against drug-resistant strain resistant to Ciprofloxacin. The essentials:
as §1

Experiment [3] deals with Mycobacterium tuberculosis. Nature of the experiment: Minimum Inhibitory Concentration against drug-resistant strain resistant to Ethambutol. The essentials:
as §1

The test system of experiment [4] is Mycobacterium tuberculosis. Nature of the experiment: Minimum Inhibitory Concentration against drug-resistant strain resistant to Isoniazid. An outline of the steps: as §1

Each structure is given as a SMILES string. Converted amounts (≈) assume the structure as drawn.

For `Clc1nc(-c2ccco2)c2ncn(Cc3ccccc3)c2n1`, the MIC in experiment [1] was 1.56 µg/mL (≈ 5.02 µM); in experiment [2] it was less than 0.39 µg/mL; in experiment [3], less than 0.39 µg/mL; in experiment [4] it was 3.13 µg/mL (≈ 10.1 µM).

Broadly, the MIC is the least concentration at which growth counts as inhibited. High values mean a less susceptible organism, low ones a more susceptible organism.

The values above are taken from ChEMBL document CHEMBL1135898, “Synthesis and antimycobacterial activity of 6-arylpurines: the requirements for the N-9 substituent in active antimycobacterial purines” (J Med Chem, 2002).
